Source: PMC3488162 (The Journal of investigative dermatology, 2012)
“Also recorded” adds a separate entry of the source. One block for each molecule: values may come before it.

What was measured:
C. albicans [1] = test: Flow cytometric antimicrobial killing assay; type: cell-based, Candida albicans; details: for antifungal activity compared between hGAPDH (2-32), LL-37 and hBD-3: 10 μg/ml each; for depolarized fungal cells in a population: 1:6 diluted Schaedler broth, DiBAC4(3), flow cytometry, means of one representative experiment in triplicate
In short: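 Candida albicans (strains 143, 277, 526 and SC5314; 1.5×10^6 cells) incubated at 37°C in 1:6-diluted Schaedler broth with test peptide or reference antimicrobial peptides at 10 μg/ml, dissolved in 0.01% acetic acid. Solvent-only controls. After 90 min, DiBAC4(3) membrane-potential dye added for 10 min; cells pelleted and resuspended in PBS. Percentage of depolarized cells counted by flow cytometry, 10,000 events per sample.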

Sap = details: ref Korting et al., 1999; cited from earlier work
Sap2p = Sap2p (Candida albicans, UniProt P0CS83); test: Sap inhibition assay, Sap2; type: biochemical, C. albicans; details: as stated in abstract
Sap2p, sequence (P0CS83 57-398): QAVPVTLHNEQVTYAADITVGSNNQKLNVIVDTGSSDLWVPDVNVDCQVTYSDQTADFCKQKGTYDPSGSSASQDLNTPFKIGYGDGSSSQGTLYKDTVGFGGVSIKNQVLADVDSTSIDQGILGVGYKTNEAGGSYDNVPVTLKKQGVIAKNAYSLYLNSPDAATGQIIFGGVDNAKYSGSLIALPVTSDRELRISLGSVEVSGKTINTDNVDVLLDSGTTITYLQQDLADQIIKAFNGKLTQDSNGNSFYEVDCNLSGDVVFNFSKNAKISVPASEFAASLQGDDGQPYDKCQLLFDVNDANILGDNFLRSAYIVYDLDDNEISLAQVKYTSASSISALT

C. albicans SC5314 = test: Electron microscopy of C. albicans; type: cell-based, Candida albicans; details: 125 μg/ml, 24 h, 37 °C
In short: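 About 10^6 SC5314 cells/ml held with 125 μg/ml test compound for 24 h at 37 °C, beside an untreated control. Pellets fixed in 2.5% glutaraldehyde/2% formaldehyde (0.05 M phosphate, pH 7.3), post-fixed in 1% OsO4 and embedded in glycid ether. Sections of 20–30 nm stained with uranyl acetate and viewed by transmission EM.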

E. coli = test: Flow cytometric antimicrobial killing assay; type: cell-based, E. coli ATCC 25922; details: 90 min, 37°C
In short: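 E. coli ATCC 25922 (1.5×10^6 cells) in 1:6 diluted Schaedler broth at 37°C. Peptides dissolved in 0.01% acetic acid and added at 10 μg/ml; solvent served as viability control. After 90 min, DiBAC4(3) added for 10 min, cells spun and resuspended in PBS. Percentage of depolarised cells counted by flow cytometry over 10 000 events. One representative experiment run in triplicate.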

C. albicans [2] = test: Radial diffusion test, C. albicans; type: cell-based, Candida albicans; details: different media
C. albicans [3] = test: Annexin V-FITC / propidium iodide staining, apoptotic and necrotic marker; type: cell-based, Candida albicans
[4] = system: TLR4 mRNA expression of epithelial cells; test: Epithelial TLR4 mRNA expression; type: cell-based, human; details: 5 μg/ml, 12 h, n = 6
In short: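 Epithelial cells infected or not with C. albicans SC5314, with or without 5 μg/ml test compound, for 12 h. Total RNA extracted; cDNA made from 1 μg RNA with SuperScript III. qPCR run in duplicate using mean Ct, normalised to a housekeeping gene. Data are means±SD of duplicate assays from three experiments; 2-tailed paired t test, n = 6.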

C. albicans [5] = test: Broth microdilution, C. albicans; type: cell-based, Candida albicans; details: data not shown
[6] = system: P. aeruginosa clinical isolate; test: Broth microdilution, P. aeruginosa clinical isolate; type: cell-based; details: data not shown
[7] = system: IL-8 secretion of epithelial cells; test: IL-8 secretion by epithelial cells; type: cell-based, human; details: 5 μg/ml, 12 h, n = 6
In short: (§1)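 Epithelial cells infected or not with C. albicans SC5314, with or without 5 μg/ml test compound, for 12 h. Cytokine in culture supernatants measured by DuoSet sandwich ELISA. Data are means±SD of duplicate assays from three experiments; 2-tailed paired t test, n = 6.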

[8] = system: RHE (TR146) infected with C. albicans SC5314; test: Histology of reconstituted human oral epithelium; type: cell-based; details: 125 μg/ml, 18 h after infection with C. albicans SC5314
In short: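 Multilayer oral RHE infected with 2×10^6 C. albicans SC5314 in 3 g/l TSB/10 mM sodium phosphate, pH 7.2. Test compound at 5–125 μg/ml or none, for 12 and 18 h at 37 °C in 5% CO2 with 100% humidity. Light microscopy scored on 50 sections from five sites per epithelium.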

Sap1p = Sap1p (Candida albicans, UniProt P0CY27); details: as stated in abstract
Sap1p, sequence (P0CY27 51-391): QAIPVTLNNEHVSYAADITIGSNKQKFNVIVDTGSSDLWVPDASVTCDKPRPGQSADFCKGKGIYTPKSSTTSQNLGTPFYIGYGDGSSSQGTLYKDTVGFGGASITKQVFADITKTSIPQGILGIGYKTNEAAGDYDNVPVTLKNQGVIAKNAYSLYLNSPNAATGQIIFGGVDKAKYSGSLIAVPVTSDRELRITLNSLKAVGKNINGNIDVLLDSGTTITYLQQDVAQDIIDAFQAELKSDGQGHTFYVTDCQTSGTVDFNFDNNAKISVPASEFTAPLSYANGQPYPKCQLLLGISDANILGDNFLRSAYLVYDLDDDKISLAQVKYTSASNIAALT

P. aeruginosa PAO = test: Broth microdilution, P. aeruginosa PAO; type: cell-based; details: data not shown
[9] = system: GM-CSF secretion of epithelial cells; test: GM-CSF secretion by epithelial cells; type: cell-based, human; details: uninfected epithelial cells; 5 μg/ml; 12 h; n = 6
In short: as §1

TR146 epithelial cells = test: LDH release by uninfected epithelial cells; type: cell-based, human
In short: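 TR146 buccal cells grown in DMEM with 10% FCS at 37°C, 5% CO2. Tests run in antibiotic-free medium with 5, 10, 50, 100 or 125 μg/ml test compound for 12 and 24 h. Damage read as LDH release. Standard LDH samples spiked with 5 and 125 μg/ml test compound checked for assay interference.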

E. coli BL21 = test: Broth microdilution, E. coli BL21; type: cell-based; details: data not shown
C. albicans cells = type: cell-based, Candida albicans; details: external (5 μg/ml) and endogenous peptide; oral RHE, 12 h; immunofluorescence
In short: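 Oral RHE infected with 2×10^6 C. albicans SC5314 in TSB/10 mM sodium phosphate, pH 7.2, with or without 5 μg/ml peptide, for 12 h. Tissue cryofixed; 5-μm sections fixed in PLP, blocked with donkey serum. Stained with affinity-purified rabbit anti-peptide antibody (1:50) and human anti-C. albicans serum (1:60), then Dylight 549/Cy5 secondaries and YOPRO nuclear stain. Confocal imaging at ×400 and ×250.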

GAPDH = details: ref Mookherjee et al., 2009; cited from earlier work
Sap2 = details: ref Wu et al., 1999, cited from earlier work
C. albicans [10] = details: ref Wu et al., 1999, cited from earlier work
[11] = epithelial cells infected with C. albicans SC5314

Molecule: hBD-3: antimicrobial peptide hBD-3 (Peptide Institute, Osaka, Japan) (GIINTLQKYYCRVRGGRCAVLSCLPKEEQIGKCSTRGRKCCRRKK; UniProt P81534 23-67, looked up) [reference compound]
- antifungal activity compared between hGAPDH (2-32), LL-37 and hBD-3 (C. albicans [1]; C. albicans, 90 min, 37°C): not significantly different

Molecule: CC(C)(C)NC(=O)[C@@H]1CN(Cc2cccnc2)CCN1C[C@@H](O)C[C@@H](Cc1ccccc1)C(=O)N[C@H]1c2ccccc2C[C@H]1O [indinavir]
- inhibition of Sap activity (Sap): inhibit Sap activity

- ED50, inhibition of Sap activity (Sap2p): 200 µg/mL
- growth inhibition (MIC 100%) (C. albicans [5]): micromolar concentrations
- growth inhibition (MIC 100%) [6]: micromolar concentrations
- ED50, inhibition of Sap activity (Sap1p): 160 µg/mL
- growth inhibition (MIC 100%) (P. aeruginosa PAO): micromolar concentrations
- growth inhibition (MIC 100%) (E. coli BL21): micromolar concentrations
Molecule: GKVKVGVNGFGRIGRLVTRAAFNSGKVDIVA [hGAPDH (2-32)]
- ultrastructural changes of C. albicans morphology (C. albicans SC5314): distinct changes of the cell wall, plasma membrane and the cytoplasm; also recorded: enlargement of the fungal cytoplasmic vacuoles, disorganization of the internal organelles and the appearance of yeasts with an empty cytoplasm resembling necrotic ghost cells
- antibacterial activity compared with LL-37 and hBD-3 (E. coli; 10 μg/ml each): less active against E. coli
- antibacterial activity (E. coli; 10 μg/ml, 1:6 diluted Schaedler broth): potent antibacterial activity
- antifungal activity (C. albicans [2]): antifungal activity was also demonstrated
- protoplasts with peripheral annexin V-FITC fluorescence (apoptosis) (C. albicans [3]; 5 μg/ml, 1 h, 37°, 300 fungal cells): 31%
- cellular changes after longer treatment or higher doses (C. albicans [3]; treated for longer time with 5 μg/ml or at higher doses): cellular changes characteristic of necrosis
- TLR4 expression [4, 11]: increased
- TLR4 mRNA expression ([4]; uninfected epithelial cells, vs PBS treated controls): increased
- IL-8 secretion [7, 11]: even increased
- IL-8 secretion ([7]; uninfected epithelial cells): increased secretion
- morphological alterations of infected RHE [8]: far less marked morphological alterations
- number of yeast cells on the mucosal surface [8]: decreased
- spongiosis and invasion of keratinocytes by yeast cells [8]: inhibited
- edema in infected RHE ([8]; uppermost keratinocyte layers): mild edema
- dose dependence of antifungal effect (C. albicans [1]; C. albicans SC5314, 5, 10, 50, 100 and 125 μg/ml, 90 min): dose dependent
- effectiveness in killing assay (C. albicans [1]; C. albicans, 5 μg/ml): not very effective
- depolarized fungal cells in a population (C. albicans [1]; C. albicans, 10 µg/ml (3.1 µM), 90 min, 37°C): 45%
- antifungal activity compared between hGAPDH (2-32), LL-37 and hBD-3 (C. albicans [1]; C. albicans, 90 min, 37°C): not significantly different
- depolarized fungal cells in a population (C. albicans [1]; C. albicans, 100 µg/ml, 90 min, 37°C): 90%
- depolarizing of the fungi in a population (C. albicans [1]; two of the four tested C. albicans strains, 10 μg/ml, 90 min, 37°C): approximately 50%
- sensitivity of C. albicans strains (C. albicans [1]; two other of the four tested C. albicans strains, 10 μg/ml, 90 min, 37°C): slightly lower sensitivity
- GM-CSF secretion [9]: increased secretion
- toxic mucosal effects (TR146 epithelial cells; low concentrations): without any toxic mucosal effects
- toxicity on mammalian cells (TR146 epithelial cells; uninfected epithelial cells, LDH release): low toxicity
- affinity to C. albicans cells (C. albicans cells): strong affinity
- internalization by fungal cells (C. albicans cells): internalization by the fungal cells

Molecule: LL-37: antimicrobial peptide LL-37 (Innovagen, Lund, Sweden); human cathelicidin (LLGDFFRKSKEKIGKEFKRIVQRIKDFLRNLVPRTES; Antibacterial peptide LL-37; UniProt P49913 134-170, looked up)
- GAPDH as mononuclear cell receptor (GAPDH): GAPDH is relevant for the functioning

Molecule: CC(C)(C)NC(=O)[C@@H]1C[C@@H]2CCCC[C@@H]2CN1C[C@@H](O)[C@H](Cc1ccccc1)NC(=O)[C@H](CC(N)=O)NC(=O)c1ccc2ccccc2n1 [saquinavir]
- inhibition of Sap activity (Sap): inhibit Sap activity

Molecule: lysozyme: antimicrobial protein ubiquitous in human mucosal secretions such as saliva
- production of Sap (Sap2; lower concentrations): decreasing the production
- secretion of the isoenzyme Sap2 (Sap2): decreased
- killing of C. albicans (C. albicans [10]; higher concentrations): killing the organism
- growth of C. albicans (C. albicans [10]): inhibited the growth
